The target of this test is Scavenger receptor class B member 1 (Mus musculus) (UniProt Q61009). Briefly: blockers of [3H]CE-HDL uptake via mouse SR-BI – cell-based, wild-type CHO mSR-BI, scintillation, powder samples, orthogonal assay for SR-BI HDL uptake inhibitor project, dose response (AID 624022). The settings on record: CHO mSR-BI cells. The essentials:
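Test system: LDL receptor-deficient CHO cells overexpressing mouse SR-BI; signal: scintillation counting; probe or stimulus: [3H]cholesteryl ester-HDL; timing: 1 h compound pretreatment, then 2 h uptake, 37 °C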

As a reminder, the IC50 is the concentration that gives 50% inhibition.

Sequence of Scavenger receptor class B member 1 (Mus musculus) (Q61009 whole entry, looked up): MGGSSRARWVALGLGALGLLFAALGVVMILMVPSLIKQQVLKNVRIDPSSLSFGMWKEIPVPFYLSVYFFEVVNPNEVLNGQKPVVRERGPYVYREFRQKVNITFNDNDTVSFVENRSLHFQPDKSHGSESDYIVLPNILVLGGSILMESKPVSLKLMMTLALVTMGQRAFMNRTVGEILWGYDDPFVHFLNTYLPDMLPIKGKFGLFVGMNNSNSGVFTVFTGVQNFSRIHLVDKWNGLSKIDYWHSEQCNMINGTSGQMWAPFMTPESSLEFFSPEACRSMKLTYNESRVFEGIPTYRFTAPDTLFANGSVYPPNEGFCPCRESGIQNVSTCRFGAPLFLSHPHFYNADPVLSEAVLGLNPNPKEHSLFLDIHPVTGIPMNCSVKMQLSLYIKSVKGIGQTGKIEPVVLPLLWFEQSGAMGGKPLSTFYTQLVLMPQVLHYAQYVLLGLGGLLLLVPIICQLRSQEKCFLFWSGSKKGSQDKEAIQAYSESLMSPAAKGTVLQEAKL

With `CC(C)NC(=O)Nc1ccc2c(c1)C(=O)N([C@H](C)CO)C[C@@H](C)[C@H](CN(C)S(=O)(=O)c1ccc(Cl)cc1)O2`, the half-inhibitory concentration (IC50) was 500 nM.
